Values after ≈ are worked out from the molar mass of the structure shown.
What was measured:
Assay type in all cases: functional
[1] = tested on: Candida albicans; assay: Antifungal activity against Candida albicans CA4 after 48 hrs by broth microdilution method; settings: CA4, 48 h
In short: (§1)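 CLSI M27-A2 broth microdilution of clinical isolates in RPMI 1640 buffered to pH 7.0 with 0.165 M MOPS. Final inoculum 0.5 x 10^3 to 2.5 x 10^3 cells/ml, incubated 35°C for 48 h. Growth read as OD490 with background subtracted. MIC taken as the lowest drug concentration giving 80% growth reduction versus drug-free control. Run in triplicate.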

[2] = tested on: Candida albicans; assay: Antifungal activity against Candida albicans CA10 after 48 hrs by broth microdilution method; settings: CA10, 48 h; in short: as §1
[3] = tested on: Candida albicans; assay: Antifungal activity against Candida albicans CA135 after 48 hrs by broth microdilution method; settings: CA135, 48 h; in short: as §1
[4] = tested on: Candida albicans; assay: Antifungal activity against Candida albicans CA3 after 48 hrs by broth microdilution method; settings: CA3, 48 h; in short: as §1
[5] = tested on: Candida albicans; assay: Antifungal activity against Candida albicans CA138 after 48 hrs by broth microdilution method; settings: CA138, 48 h; in short: as §1
[6] = tested on: Candida albicans; assay: Antifungal activity against Candida albicans CA132 after 48 hrs by broth microdilution method; settings: CA132, 48 h; in short: as §1
[7] = tested on: Candida albicans; assay: Antifungal activity against Candida albicans CA1 after 48 hrs by broth microdilution method; settings: CA1, 48 h; in short: as §1
[8] = tested on: Candida albicans; assay: Antifungal activity against Candida albicans CA2 after 48 hrs by broth microdilution method; settings: CA2, 48 h; in short: as §1
[9] = tested on: Candida albicans; assay: Antifungal activity against Candida albicans CA127 after 48 hrs by broth microdilution method; settings: CA127, 48 h; in short: as §1
[10] = tested on: Candida albicans; assay: Antifungal activity against Candida albicans ATCC 10231 by broth microdilution method
In short: as §1, with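 “microdilution” for “microdilution of clinical isolates”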

[11] = tested on: Candida albicans; assay: Antifungal activity against Candida albicans CA137 after 48 hrs by broth microdilution method; settings: CA137, 48 h; in short: as §1

Row | Compound | MIC [1] | MIC [2] | MIC [3] | MIC [4] | MIC [5] | MIC [6] | MIC [7] | MIC [8] | MIC [9] | MIC [10] | MIC [11]
1 | OC(Cn1cncn1)(Cn1cncn1)c1ccc(F)cc1F [FLUCONAZOLE] | 1 µg/mL (≈ 3.27 µM) | 256 µg/mL (≈ 836 µM) | 128 µg/mL (≈ 418 µM) | 0.25 µg/mL (≈ 0.816 µM) | 128 µg/mL (≈ 418 µM) | 0.5 µg/mL (≈ 1.63 µM) | 0.25 µg/mL (≈ 0.816 µM) | 0.5 µg/mL (≈ 1.63 µM) | 1 µg/mL (≈ 3.27 µM) | 0.5 µg/mL (≈ 1.63 µM) | 64 µg/mL (≈ 209 µM)
2 | CCC(C)n1ncn(-c2ccc(N3CCN(c4ccc(OCC5COC(Cn6cncn6)(c6ccc(Cl)cc6Cl)O5)cc4)CC3)cc2)c1=O (stereo unspecified) [ITRACONAZOLE] | 0.031 µg/mL (≈ 0.0439 µM) | 128 µg/mL (≈ 181 µM) | 32 µg/mL (≈ 45.3 µM) | 0.031 µg/mL (≈ 0.0439 µM) | 64 µg/mL (≈ 90.7 µM) | 0.031 µg/mL (≈ 0.0439 µM) | 0.125 µg/mL (≈ 0.177 µM) | 0.125 µg/mL (≈ 0.177 µM) | 0.016 µg/mL (≈ 0.0227 µM) | – | 16 µg/mL (≈ 22.7 µM)
